Measured values from the array DNA melting data of Ke et al. (doi:10.1101/2024.01.08.574731).

What was measured:
[1] = folding enthalpy; higher = less favourable; fluorescence melt of hairpins on a sequencing array, two-state fit; details: sodium 0.088 M
Method in brief: (§1)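 Folding enthalpy and melting temperature come from bootstrapped two-state fits to Cy3 fluorescence of library hairpins carrying annealed Cy3 and quencher oligos on a sequenced MiSeq flow cell. Imaging was done in 50 mM Na-HEPES pH 8.0, 25 mM NaCl, stepping by 2.5 °C up to 60 °C, and signals were normalised to pre-quench Cy3 and to control constructs. Results of four replicates were combined by inverse variance, and fitted temperatures were raised by 9.35 °C to match UV melts.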

[2] = melting temperature; fluorescence melt of hairpins on a sequencing array, two-state fit, raised by 9.35 °C to match UV melts; details: sodium 0.088 M
Method in brief: as §1

Sequence | folding enthalpy [1] [kcal/mol] | Tm [2] [°C]
GACGCCGAAAGGCGTGTC ((((((....)))..))) | -8.76 | 66.9
GACGCCGAAAGGCTGGTC ((((((....)))..))) | -16.1 | 48
GACGCGACGAAAGTCGTC (((..(((....)))))) | -8.11 | 35.5
GACGCTGGAAACAACGTC ((((.((....)).)))) | -39.4 | 45.5
GACGCTGGAAACAGTGTC (((.(((....))).))) | -42 | 53.5
GACGGACGAAAGTCAGTC (((.(((....))).))) | -37.5 | 59.5
GACGGAGGAAACCCCGTC (((((.(....).))))) | -37.5 | 51.3
GACGGAGGAAACTCCATC ((.((((....)))).)) | -16.8 | 33.6
GACGGAGGAAACTCTGTC (((.(((....))).))) | -39.4 | 48
GACGGCGAAAGCCGTGTC ((((((....)))..))) | -9.28 | 63.9
GACGGGGGAAACCCCATC ((.((((....)))).)) | -14.7 | 37
GACGGTACGAAAGTAGTC (((..(((....)))))) | -16 | 34.5
GACGGTGGAAACACCACC (..((((....))))..) | -11.1 | 35.2
GACGGTGGAAACACCGCC (.(((((....))))).) | -12.7 | 50.4
GACGGTGGAAACGCTGTC (((.(.(....).).))) | -22.2 | 40.9
GACGTACCGAAAGGTGTC (((..(((....)))))) | -22.4 | 41.9
GACGTACGAAAGTAGTC (((.(((....)))))) | -34 | 52.8
GACGTAGCGAAAGCTGTC (((..(((....)))))) | -17.7 | 47.1
GACGTCGGAAACGGTGTC (((..((....))..))) | -25.7 | 43
GACGTGACGAAAGTCGTC (((..(((....)))))) | -14.2 | 49.4
GACGTGGGAAACCGTGTC (((..((....))..))) | -16.8 | 36.6
GACGTTGCGAAAGCAGTC (((..(((....)))))) | -16.5 | 49.9
GACTAACCGAAAGGTGTC (((..(((....)))))) | -18.3 | 41.4

Sequence | folding enthalpy [1] [kcal/mol] | Tm [2] [°C]
GACTAACGAAAGTTGTC (((.(((....)))))) | -24.1 | 42.4
GACTACGAAAGTACTGTC ((((((....)))..))) | -18.5 | 29.9
GACTACGAAAGTATGTC ((((((....))).))) | -26.2 | 44.7
GACTACGGAAACGTGGTC (((.(((....))).))) | -42.8 | 52
GACTAGCCGAAAGGCGTC (((..(((....)))))) | -9.39 | 40.5
GACTAGCGAAAGCTGGTC (((.(((....))).))) | -34.1 | 61
GACTATCCGAAAGGAGTC (((..(((....)))))) | -17 | 34.1
GACTATGGAAACGTAGTC (((((.(....).))))) | -32.4 | 42
GACTCACGAAAGTGGTC (((.(((....)))))) | -20 | 46.6
GACTCCCGAAAGGGTGTC (((.(((....))).))) | -33.1 | 58.3
GACTCCGAAAGGAGAGTC ((((((....)))..))) | -12.9 | 43
GACTCCGGAAACAGAGTC (((((.(....).))))) | -36.5 | 40.1
GACTCGCGAAAGCGTGTC (((.(((....))).))) | -27.1 | 63.3
GACTCGGCGAAAGCCGTC (((..(((....)))))) | -4.78 | 36.2
GACTCGGGAAACCAAGTC ((((.((....)).)))) | -25 | 37.6
GACTCGGGAAACCGAACC (..((((....))))..) | -9.35 | 22.6
GACTCGGGAAACCGGGTC (((.(((....))).))) | -40.6 | 55.1
GACTCTGGAAACGGAGTC (((((.(....).))))) | -46.5 | 50.3
GACTGACGAAAGTCTGTC (((.(((....))).))) | -36.7 | 54.9
GACTGAGGAAACCCAGTC (((((.(....).))))) | -33.7 | 44.8
GACTGAGGAAACTCAGCC (.(((((....))))).) | -16.9 | 43.4
GACTGCACGAAAGTGGTC (((..(((....)))))) | -13.9 | 35.3
GACTGCCGAAAGGCTGTC (((.(((....))).))) | -30.9 | 63.2

Sequence | folding enthalpy [1] [kcal/mol] | Tm [2] [°C]
GACTGCGAAAGCACCGTC ((((((....)))..))) | -10.7 | 37.6
GACTGCGAAAGCACGGTC ((((((....)))..))) | -12.4 | 42.4
GACTGCGAAAGCAGGGTC ((((((....)))..))) | -12.4 | 62.2
GACTGCGAAAGCAGGTC ((((((....))).))) | -13.1 | 58.1
GACTGCGAAAGCAGTGTC ((((((....)))..))) | -10.2 | 58.6
GACTGCGGAAACACAGTC (((((.(....).))))) | -26.8 | 47.4
GACTGCGGAAACGCAACC (..((((....))))..) | -9.21 | 25.1
GACTGCGGAAACGCGGTC (((.(((....))).))) | -34.1 | 63.5
GACTGGGGAAACCCGGTC (((.(((....))).))) | -41.7 | 54.1
GACTGGGGAAACTCAGTC (((((.(....).))))) | -40.5 | 49.9
GACTGGGGAAACTCGGTC (((.(.(....).).))) | -21.3 | 38.5
GACTTACGAAAGTAGGTC (((.(((....))).))) | -27.5 | 49.3
GACTTACGAAAGTAGTC (((.(((....)))))) | -26.8 | 43.1
GACTTACGAAAGTATGTC (((.(((....))).))) | -32.9 | 47.8
GACTTCCGAAAGGACGTC (((.(((....))).))) | -32.3 | 48.9
GACTTCGGAAACGAAATC ((.((((....)))).)) | -22.9 | 31.9
GACTTGCGAAAGCACGTC (((.(((....))).))) | -23.3 | 52.4
GACTTGGGAAACCAAGTC (((((((....))))))) | -35.8 | 62.3
GACTTGGGAAACCAGGTC (((.(((....))).))) | -37 | 46.4
GACTTTGGAAACAAGGTC (((.(((....))).))) | -38.1 | 41.8
GAGAACACGAAAGTGCTC (((..(((....)))))) | -15.6 | 32.9
GAGAACGAAAGTTCTC ((((((....)))))) | -36 | 62.4
GAGAACGAAAGTTGGCTC ((((((....)))..))) | -19.1 | 30.6

Sequence | folding enthalpy [1] [kcal/mol] | Tm [2] [°C]
GAGAACGAAAGTTGTCTC ((((((....)))..))) | -27.2 | 43.5
GAGAACGCGAAAGCGCTC (((..(((....)))))) | -12.2 | 39
GAGAACGGAAACGTTTTC ((.((((....)))).)) | -25.3 | 41.3
GAGAAGACGAAAGTCCTC (((..(((....)))))) | -13.2 | 31.4
GAGAAGCGAAAGCTCCTC (((.(((....))).))) | -21.7 | 45.1
GAGAAGGAAACTTCTC ((((((....)))))) | -23.3 | 48.3
GAGAAGGGAAACCCTCTC ((((.((....)).)))) | -22.8 | 35.6
GAGAAGGGAAACCTTTTC ((.((((....)))).)) | -28.4 | 28.8
GAGAATGCGAAAGCACTC (((..(((....)))))) | -9.82 | 32
GAGACAGGAAACCGTCTC (((((.(....).))))) | -29.2 | 46.3
GAGACAGGAAACTGTTTC ((.((((....)))).)) | -29.1 | 37.9
GAGACCGAAAGGTCCCTC ((((((....)))..))) | -11.1 | 44.6
GAGACCGAAAGGTGCCTC ((((((....)))..))) | -12.7 | 31.1
GAGACGGAAACGTCTC ((((((....)))))) | -39.8 | 63.3
GAGACGGGAAACCATCTC ((((.((....)).)))) | -24.5 | 36.8
GAGAGACGAAAGTCGCTC (((.(((....))).))) | -32.3 | 60.5
GAGAGAGGAAACTCTCTC (((((((....))))))) | -35.4 | 57.9
GAGAGCGAAAGCTACCTC ((((((....)))..))) | -10.4 | 30.1
GAGAGCGAAAGCTCCCTC ((((((....)))..))) | -10.3 | 44
GAGAGCGAAAGCTGCTC ((((((....))).))) | -14 | 47
GAGAGCGAAAGCTTGCTC ((((((....)))..))) | -10.4 | 35.5
GAGAGGGGAAACCTTCTC ((((.((....)).)))) | -27.4 | 40.3
